Reference: ChEMBL document CHEMBL4052637, “Discovery and Characterization of R/S-N-3-Cyanophenyl-N'-(6-tert-butoxycarbonylamino-3,4-dihydro-2,2-dimethyl-2H-1-benzopyran-4-yl)urea, a New Histone Deacetylase Class III Inhibitor Exerting Antiproliferative Activity against Cancer Cell Lines” (J Med Chem, 2017)
The source made the active and inactive calls. The calls are words filed in the database; no cut-off is given here.

Columns and labels:
[1] = target: T1, NAD-dependent protein deacetylase sirtuin-1 (Homo sapiens) (UniProt Q96EB6); assay: Inhibition of SIRT1 in human U373 cells assessed as increase of histone H4 acetylation at 2 uM after 8 hrs by Western blotting method relative to control; assay type: cell-based
T1 sequence (whole entry): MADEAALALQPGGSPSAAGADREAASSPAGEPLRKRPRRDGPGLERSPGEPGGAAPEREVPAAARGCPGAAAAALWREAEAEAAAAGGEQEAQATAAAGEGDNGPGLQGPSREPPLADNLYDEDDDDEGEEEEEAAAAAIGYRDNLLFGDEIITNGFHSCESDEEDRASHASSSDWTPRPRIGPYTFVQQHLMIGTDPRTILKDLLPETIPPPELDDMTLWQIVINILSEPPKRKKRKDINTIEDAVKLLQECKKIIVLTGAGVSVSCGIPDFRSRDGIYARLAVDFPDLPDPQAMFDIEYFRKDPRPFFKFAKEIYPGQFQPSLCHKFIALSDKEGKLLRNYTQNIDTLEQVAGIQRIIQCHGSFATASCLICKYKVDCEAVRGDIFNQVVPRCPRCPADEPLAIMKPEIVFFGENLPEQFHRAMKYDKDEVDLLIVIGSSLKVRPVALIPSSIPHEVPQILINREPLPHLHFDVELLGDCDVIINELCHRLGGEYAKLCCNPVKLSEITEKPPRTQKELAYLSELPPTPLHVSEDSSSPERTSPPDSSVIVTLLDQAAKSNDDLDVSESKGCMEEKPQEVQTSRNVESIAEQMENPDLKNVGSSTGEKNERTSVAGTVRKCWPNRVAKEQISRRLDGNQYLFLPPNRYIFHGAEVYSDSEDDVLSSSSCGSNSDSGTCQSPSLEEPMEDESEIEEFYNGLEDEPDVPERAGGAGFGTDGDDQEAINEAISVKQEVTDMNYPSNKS

[2] = target: T1, NAD-dependent protein deacetylase sirtuin-1 (Homo sapiens); assay: Inhibition of SIRT1 in human Hs683 cells assessed as increase of histone H4 acetylation at 2 uM after 8 hrs by Western blotting method relative to control; assay type: cell-based
[3] = target: T2, NAD-dependent protein deacetylase sirtuin-2 (Homo sapiens) (UniProt Q8IXJ6); assay: Inhibition of SIRT2 in human U373 cells assessed as increase of alpha-tubulin acetylation at 2 uM after 8 hrs by Western blotting method relative to control; assay type: cell-based
T2 sequence (whole entry): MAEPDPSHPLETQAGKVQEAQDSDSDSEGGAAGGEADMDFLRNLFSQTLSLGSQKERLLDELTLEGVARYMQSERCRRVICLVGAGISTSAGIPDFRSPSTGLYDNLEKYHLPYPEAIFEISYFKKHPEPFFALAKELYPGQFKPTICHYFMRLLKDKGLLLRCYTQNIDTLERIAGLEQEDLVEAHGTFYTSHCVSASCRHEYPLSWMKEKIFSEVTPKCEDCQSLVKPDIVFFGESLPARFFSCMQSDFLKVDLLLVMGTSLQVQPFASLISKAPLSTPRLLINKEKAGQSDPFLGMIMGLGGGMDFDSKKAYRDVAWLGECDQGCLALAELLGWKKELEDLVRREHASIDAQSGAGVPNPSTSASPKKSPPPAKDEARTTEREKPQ

[4] = target: T2, NAD-dependent protein deacetylase sirtuin-2 (Homo sapiens); assay: Inhibition of SIRT2 in human Hs683 cells assessed as increase of alpha-tubulin acetylation at 2 uM after 8 hrs by Western blotting method relative to control; assay type: cell-based
Hs 683 [5] = assay: Cell cycle arrest in human Hs683 cells assessed as accumulation at sub-G1 phase at 2 uM after 24 to 48 hrs by propidium iodide staining-based flow cytometry; assay type: functional
Outline: (§1)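 Cells were exposed to compound at the IC50 for each line from the 72 h MTT assay, or to a reference HDAC inhibitor at 2 μM. Cell cycle distribution was analyzed after 24 and 48 h. Results are mean ± SD of three independent experiments, with p values against control cells.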

U-373MG ATCC = assay: Cell cycle arrest in human U373 cells assessed as accumulation at sub-G1 phase at 2 uM after 24 to 48 hrs by propidium iodide staining-based flow cytometry; assay type: functional; outline: as §1
Hs 683 [6] = assay: Cell cycle arrest in human Hs683 cells assessed as accumulation at G1 phase at 2 uM after 24 to 48 hrs by propidium iodide staining-based flow cytometry; assay type: functional; outline: as §1

- fold change (FC) [1]: 7.9
- fold change (FC) [2]: 12.6
- fold change (FC) [3]: 18.6
- fold change (FC) [4]: 18.7
SMILES: O=C(CCCCCCC(=O)Nc1ccccc1)NO
- Activity (Hs 683 [5]): Active
- Activity (U-373MG ATCC): Active
- Activity (Hs 683 [6]): Active
